Results taken from paper PMC5515376 (Nature, 2016).
Read-outs that look alike come from different tables or passages of the source.

Legend:
[1] = test system: P. falciparum Dd2; test: In vitro P. falciparum blood-stage growth inhibition assay; assay type: cell-based, Plasmodium falciparum
[2] = test system: Mammalian cells (HepG2, A549, and HEK293); test: Mammalian cell cytotoxicity; assay type: cell-based; settings: initial characterization
Method in brief: (§1)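 HepG2, A549 or HEK293 cells were grown in DMEM with 10% FBS and 1% antibiotic–antimycotic and tested mycoplasma-free. Cells (1 × 10^6) were seeded one day before treatment. They were exposed to ascending compound doses for 72 h, and viability was read by CellTiter-Glo.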

[3] = test system: P. falciparum NITD609^R; test: Blood-stage growth inhibition, P. falciparum NITD609^R strain; assay type: cell-based, Plasmodium falciparum
Method in brief: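 Asexual blood-stage parasites were cultured to 3–8% parasitaemia, counted on Giemsa smears, and diluted in medium to 2.0% parasitaemia and 2.0% haematocrit. This suspension was added to compound dispensed from DMSO, giving a final 1% parasitaemia and 1% haematocrit, with mefloquine as control. Plates were incubated for 72 h at 37 °C. Growth was read by SYBR Green I fluorescence in Tris/EDTA/saponin/Triton X-100 lysis buffer.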

[4] = test system: P. falciparum 3D7 stage IV–V gametocytes; test: In vitro transmission-blocking assay; assay type: cell-based, Plasmodium falciparum
Method in brief: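 3D7 cultures were treated 3 days with 50 mM N-acetyl-D-glucosamine to remove asexual parasites. Stage IV–V gametocytes were then isolated on a discontinuous Percoll gradient. Gametocytes (1.0 × 10^5 per well) were incubated with compound for 72 h. Viability was measured by CellTiter-Glo luminescence.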

[5] = Solubility assay in PBS; assay type: physicochemical; settings: for PBS solubility: PBS pH 7.4 with 1% DMSO
Method in brief: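 Compound was prepared at 100 µM in triplicate, both in 100% DMSO and in PBS pH 7.4 with 1% DMSO. Samples were shaken at 750 r.p.m. for 18 h at room temperature. Analysis was by UPLC–MS with single-ion detection. PBS response was fitted to a two-point calibration built from the DMSO samples.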

[6] = test system: parasite cytosolic Na^+ concentration; test: Parasite cytosolic Na+ concentration measurement; assay type: cell-based, Plasmodium falciparum; settings: after treatment
[7] = Metabolic stability assay, human liver microsomes; assay type: in vitro ADME
Method in brief: (§2)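 Liver microsomes (0.2 mg ml−1) were incubated with compound (0.5 and 5 µM) plus NADPH for 0, 10 and 90 min. Human microsomes or mouse CD-1 microsomes were used, as named in each line. Compound depletion was measured by LC–MS/MS and used to estimate Km, Vmax and half-life.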

[8] = molecular target: hERG channel (Homo sapiens, UniProt Q12809); test: hERG channel inhibition assay; assay type: cell-based; settings: read-out: hERG IC50; IKr
Chain of hERG channel (Q12809 whole entry): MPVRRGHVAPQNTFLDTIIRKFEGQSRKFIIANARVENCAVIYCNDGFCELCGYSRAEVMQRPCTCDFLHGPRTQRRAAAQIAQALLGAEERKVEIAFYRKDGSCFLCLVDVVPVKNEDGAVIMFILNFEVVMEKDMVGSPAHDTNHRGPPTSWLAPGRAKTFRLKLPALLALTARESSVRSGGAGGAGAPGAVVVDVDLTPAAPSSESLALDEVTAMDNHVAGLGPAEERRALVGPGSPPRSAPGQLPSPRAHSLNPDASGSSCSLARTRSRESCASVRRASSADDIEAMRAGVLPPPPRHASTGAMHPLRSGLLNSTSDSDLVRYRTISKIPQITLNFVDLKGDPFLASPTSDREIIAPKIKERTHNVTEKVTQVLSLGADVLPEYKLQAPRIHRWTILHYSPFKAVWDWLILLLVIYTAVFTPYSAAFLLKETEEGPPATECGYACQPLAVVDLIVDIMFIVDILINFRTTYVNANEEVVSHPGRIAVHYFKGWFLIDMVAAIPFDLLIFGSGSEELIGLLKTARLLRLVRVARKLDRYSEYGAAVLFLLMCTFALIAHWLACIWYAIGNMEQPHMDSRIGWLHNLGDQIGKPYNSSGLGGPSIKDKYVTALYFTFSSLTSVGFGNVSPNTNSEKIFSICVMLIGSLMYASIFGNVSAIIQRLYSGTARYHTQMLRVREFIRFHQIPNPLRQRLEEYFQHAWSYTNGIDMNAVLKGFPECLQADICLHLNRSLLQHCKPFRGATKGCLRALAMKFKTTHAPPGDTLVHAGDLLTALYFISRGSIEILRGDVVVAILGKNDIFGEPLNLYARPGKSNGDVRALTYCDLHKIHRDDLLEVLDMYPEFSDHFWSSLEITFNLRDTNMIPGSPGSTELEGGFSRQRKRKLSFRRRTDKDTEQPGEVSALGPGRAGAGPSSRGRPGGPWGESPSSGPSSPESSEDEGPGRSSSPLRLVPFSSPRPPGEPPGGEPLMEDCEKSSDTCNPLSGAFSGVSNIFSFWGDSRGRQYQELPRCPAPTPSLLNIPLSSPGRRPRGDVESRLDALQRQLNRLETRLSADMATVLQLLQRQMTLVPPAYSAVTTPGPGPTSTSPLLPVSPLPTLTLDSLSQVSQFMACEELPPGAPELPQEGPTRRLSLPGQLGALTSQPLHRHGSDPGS
Method in brief: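 hERG current was measured in hERG-expressing cell lines by automated patch clamp (QPatch-HTX).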

[9] = Metabolic stability assay, mouse liver microsomes; assay type: in vitro ADME
Method in brief: as §2

[10] = Plasma protein binding assay; assay type: in vitro ADME
Method in brief: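 Binding was measured by equilibrium dialysis in a RED device. Compound at 5 µM, in duplicate, was placed in mouse plasma (0.95% acetonitrile, 0.05% DMSO) against PBS pH 7.4. Incubation was 5 h at 37 °C with 350 r.p.m. orbital shaking. Both sides were analysed by UPLC–MS with single-ion detection.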

[11] = test system: HepG2 cell line; test: Mammalian cell cytotoxicity assay; assay type: cell-based, human; settings: for CC50: read-out: HepG2 CC50, 72 h; for Cytotoxicity: HepG2 cell line
Method in brief: as §1

[12] = Mouse pharmacokinetics assay; assay type: in vivo; settings: CD-1 mice; for AUC0-t: t = 24 h
Method in brief: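 Female CD-1 mice received single intravenous and oral doses. Parameters were estimated by non-compartmental analysis.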

[13] = test system: P. falciparum (NF54) liver stage; test: In vitro P. falciparum liver-stage assay; assay type: cell-based, Plasmodium falciparum
[14] = test system: P. falciparum (NF54) male and female stage-V gametocytes; test: Dual gamete formation assay; assay type: cell-based, Plasmodium falciparum
[15] = test system: P. berghei (ANKA) liver stage; test: In vitro P. berghei liver-stage assay; assay type: cell-based, Plasmodium berghei; settings: P. berghei (ANKA), Liver stage
Method in brief: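 HepG2 cells (~17,500 per well, in duplicate) were cultured 18–24 h, then the medium was exchanged and compound added. After 1 h, 4,000 P. berghei ANKA GFP–luc sporozoites per well were added, freshly dissected from A. stephensi mosquitoes. Plates were spun 10 min at 1,000 r.p.m. and incubated 48 h at 37 °C. Parasite load was read by Bright-Glo luminescence.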

[16] = test system: P. falciparum (NF54) gametocytes; test: In vitro transmission-blocking imaging assay; assay type: cell-based, Plasmodium falciparum
Method in brief: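 Highly synchronous NF54 pf-LUC-GFP gametocytes were induced from a single asexual cycle. They were exposed to 16 compound doses, with final controls of 0.4% DMSO and 5 µM puromycin, for 72 h at 37 °C under 5% CO2/5% O2/90% N2 and 60% humidity. MitoTracker Red CM-H2XRos was then added overnight, and plates were imaged after ≥1 h at room temperature. IC50 came from a 4-parameter variable-slope fit.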

[17] = test system: P. berghei (ANKA GFP-luc) blood-stage parasites; test: In vivo P. berghei blood-stage assay; parameters: species or system Plasmodium berghei; settings: CD-1 mice; single 100 mg kg^−1 dose; parasites re-emerge very quickly
[18] = read-out: PfDd2 EC50, asexual blood-stage parasites (Dd2), SAR table
[19] = read-out: Pf, Dd2 EC50, blood stage
[20] = printed in the IV (3) column, PO (10) vs IV (3) mg/kg
[21] = P. falciparum (Dd2), Blood stage

Structure (SMILES): COc1ccc(NC(=O)N2CCCCN3[C@H](CO)[C@H](c4ccc(C#Cc5ccccc5C#N)cc4)[C@@H]3C2)cc1 [BRC4873]
- EC50 [1, 18]: 261 nM

Structure (SMILES): COc1ccc(-c2ccccc2[C@H]2[C@@H](C#N)N(C(=O)C3CCCC3)[C@H]2CO)cc1 [BRD0026]
- Cytotoxicity (in words) [2]: low cytotoxicity
- Potency against Pf NITD609^R ([3]; relative to Dd2): selectively reduced potency
- EC50 ([3]; strain carrying a point mutation in P. falciparum ATPase4): 1770 nM
- EC50 ([4]; read-out: EC50, late-sexual blood stages, in vitro): 1980 nM
- EC50 ([1]; read-out: EC50, asexual blood stages, in vitro): 346 nM
- Solubility (in words) ([5]; initial characterization): good solubility
- Parasite cytosolic Na^+ concentration [6]: rapid increase

Structure (SMILES): COc1ccc(NC(=O)N2CCCCCN3[C@H](CO)[C@H](c4ccc(C#Cc5ccccc5)cc4)[C@@H]3C2)cc1 [BRD0185]
- EC50 [1, 18]: 87 nM

Structure (SMILES): COc1ccc(NC(=O)N2CCCCN3[C@H](CN)[C@H](c4ccc(C#Cc5ccccc5)cc4)[C@@H]3C2)cc1 [BRD1095]
- Human Clint [7]: < 20 µL/min/mg
- IC50 [8]: 5100 nM
- Mouse Clint [9]: < 20 µL/min/mg
- Mouse Plasma protein binding [10]: 99.3%
- EC99.9 ([1]; P. falciparum Dd2): 60 nM
- EC50 [1, 19]: 10 nM
- EC50 [1, 18]: 10 nM
- PBS solubility [5]: 25 µM
- CC50 [11]: 15600 nM
- AUC0-inf ([12]; IV (3) mg/kg): 14.9 µM·h
- CL ([12]; IV (3) mg/kg): 6.7 mL/min/kg
- MRT0-inf ([12]; IV (3) mg/kg): 39.2 h
- Vss ([12]; IV (3) mg/kg): 16 L/kg
- AUC0-t ([12]; IV (3) mg/kg): 7 ^¶ µM*hr
- Cmax ([12]; PO (10) mg/kg): 600 nM
- T1/2 ([12]; PO (10) mg/kg): 28.8 h
- Tmax ([12]; PO (10) mg/kg): 4 h
- AUC0-t ([12]; PO (10) mg/kg): 11.7 ^¶ µM*hr
- F [12, 20]: 50%

Structure (SMILES): COc1ccc(NC(=O)N2CCCCN3[C@H](CO)[C@H](c4ccc(C#Cc5ccccc5)cc4)[C@]3(CO)C2)cc1 [BRD2936]
- EC50 [1, 18]: 1870 nM

Structure (SMILES): COc1ccc(NC(=O)N2CCCCN3[C@H](COCCC(=O)O)[C@H](c4ccc(C#Cc5ccccc5)cc4)[C@@H]3C2)cc1 [BRD3316]
- Human Clint [7]: 34 µL/min/mg
- IC50 [8]: > 10000 nM
- Mouse Clint [9]: 38 µL/min/mg
- EC50 [1, 21]: 19 nM
- EC50 [1, 19]: 23 nM
- EC50 [1, 18]: 22 nM
- PBS solubility [5]: 91 µM
- Cytotoxicity [11]: no significant cytotoxicity
- CC50 [11]: > 50000 nM
- AUC0-inf ([12]; IV (3.2) mg/kg): 13.2 µM·h
- CL ([12]; IV (3.2) mg/kg): 7.1 mL/min/kg
- MRT0-inf ([12]; IV (3.2) mg/kg): 3.3 h
- T1/2 ([12]; IV (3.2) mg/kg): 2.3 h
- Vss ([12]; IV (3.2) mg/kg): 1.4 L/kg
- AUC0-inf ([12]; PO (13) mg/kg): 33.5 µM·h
- Cmax ([12]; PO (13) mg/kg): 6800 nM
- F ([12]; PO (13) mg/kg): 63%
- MRT0-inf ([12]; PO (13) mg/kg): 3.9 h
- T1/2 ([12]; PO (13) mg/kg): 2.4 h
- Tmax ([12]; PO (13) mg/kg): 1 h
- AUC0-t ([12]; PO (13) mg/kg): 33.5 ^¶ µM*hr

Structure (SMILES): COc1ccc(NC(=O)N2CCCCN3[C@H](CO)[C@H](c4ccc(C#Cc5ccccc5)cc4)[C@@H]3C2)cc1 [BRD3444]
- EC50 [13]: 1310 nM
- Human Clint [7]: 142 µL/min/mg
- IC50 [8]: 5200 nM
- EC50 ([14]; read-out: EC50, gamete formation, female (F)): 804 nM
- EC50 ([14]; read-out: EC50, gamete formation, male): ~1000 nM
- EC50 [15]: 140 nM
- EC50 ([16]; read-out: EC50, early (E, stages I–III) gametocytes): 282 nM
- EC50 ([16]; read-out: EC50, late (L, stages IV–V) gametocytes): 1440 nM
- Mouse Clint [9]: 248 µL/min/mg
- Mouse Plasma protein binding [10]: 99.9%
- EC50 ([4]; P. falciparum (3D7), Gametocyte (IV-V)): 663 nM
- EC50 [1, 21]: 9 nM
- EC50 [1, 19]: 9 nM
- EC50 [1, 18]: 11 nM
- Potency across P. falciparum Dd2, PfscDHODH and Pf NITD609^R ([1]; three P. falciparum strains): equipotent
- PBS solubility [5]: < 1 µM
- Cytotoxicity [11]: no significant cytotoxicity
- CC50 [11]: > 50000 nM
- AUC0-inf ([12]; IV (3) mg/kg): 1.4 µM·h
- CL ([12]; IV (3) mg/kg): 72 mL/min/kg
- MRT0-inf ([12]; IV (3) mg/kg): 2.8 h
- T1/2 ([12]; IV (3) mg/kg): 3.7 h
- Vss ([12]; IV (3) mg/kg): 12 L/kg
- AUC0-t ([12]; IV (3) mg/kg): 1.2 ^¶ µM*hr
- AUC0-inf ([12]; PO (10) mg/kg): 4 µM·h
- Cmax ([12]; PO (10) mg/kg): 600 nM
- T1/2 ([12]; PO (10) mg/kg): 3.2 h
- Tmax ([12]; PO (10) mg/kg): 0.5 h
- AUC0-t ([12]; PO (10) mg/kg): 4 ^¶ µM*hr
- F [12, 20]: 86%

Structure (SMILES): COc1ccc(NC(=O)N2CCCCN3[C@H](CN(C)C(C)C)[C@H](c4ccc(C#Cc5ccccc5)cc4)[C@@H]3C2)cc1 [BRD4716]
- EC50 [1, 18]: 24 nM

Structure (SMILES): COc1ccc(NC(=O)N2CCCCN3[C@H](CO)[C@H](c4ccc(C#CC5CC5)cc4)[C@@H]3C2)cc1 [BRD5774]
- EC50 [1, 18]: 12200 nM

Structure (SMILES): COc1ccc(NC(=O)N2CCCCN3[C@H](CN4CCN(C)CC4)[C@H](c4ccc(C#Cc5ccccc5)cc4)[C@@H]3C2)cc1 [BRD6479]
- EC50 [1, 18]: 158 nM

Structure (SMILES): COc1ccc(NC(=O)N2CCCCN3[C@H](CN4CCC4)[C@H](c4ccc(C#Cc5ccccc5)cc4)[C@@H]3C2)cc1 [BRD8493]
- EC50 [1, 18]: 116 nM

Structure (SMILES): COc1ccc(NC(=O)N2CCCN3[C@H](CO)[C@H](c4ccc(C#Cc5ccccc5)cc4)[C@@H]3C2)cc1 [BRD9599]
- EC50 [1, 18]: 850 nM

Structure (SMILES): C[C@H]1[C@H](OC(=O)CCC(=O)O)O[C@@H]2O[C@@]3(C)CC[C@H]4[C@H](C)CC[C@@H]1[C@@]24OO3 [artesunate, reference compound]
- Effect on parasites [17]: rapid suppression of parasites
- Parasite cytosolic Na^+ concentration [6]: constant

Structure (SMILES): O=C1C(O)=C([C@H]2CC[C@H](c3ccc(Cl)cc3)CC2)C(=O)c2ccccc21 [atovaquone, reference compound]
- EC90 ([1]; Plasmodium falciparum, DD2): 2 nM

Structure (SMILES): OC(c1cc(C(F)(F)F)nc2c(C(F)(F)F)cccc12)C1CCCCN1 (centres unmarked) [mefloquine]
- Parasite cytosolic Na^+ concentration [6]: constant
